Experimental findings from ChEMBL document CHEMBL4251664, “Biocompatible Boron-Containing Prodrugs of Belinostat for the Potential Treatment of Solid Tumors” (ACS Med Chem Lett, 2018) are described below.

SMILES strings stand for the structures. Activity calls are given as the source filed them. The calls are words filed in the database; no cut-off is given here.

In general, T/C refers to the result in the treated group divided by that in the control group, in per cent. Broadly, the EC50 is the concentration giving half of the maximal effect.

In series [1] the test system is HeLa. In words: Prodrug conversion in human HeLa cells assessed as belinostat level after 4 days by UHPLC-MS/MS analysis. The class given is ADME, cell-based. As to conditions: 96 h. Summed up: (§1)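 MDA-MB-231 or HeLa cells were incubated with the pinacol boronate prodrug, and culture medium was sampled daily from day 1 to day 6. The prodrug, boronic acid forms and belinostat were separated, identified and quantified by HPLC coupled to an Orbitrap mass spectrometer. Results are in ng/mL as mean ± SEM of triplicate experiments.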

For series [2], the system named is MDA-MB-231. In words: Prodrug conversion in human MDA-MB-231 cells assessed as belinostat level after 4 days by UHPLC-MS/MS analysis. In kind it is ADME, cell-based. As to conditions: mda-mb-231, 96 h. Summed up:
as §1

Series [3] relates to MDA-MB-231. The series is described as follows: Prodrug conversion in human MDA-MB-231 cells assessed as belinostat level after 5 days by UHPLC-MS/MS analysis. In kind it is ADME, cell-based. As to conditions: mda-mb-231, 120 h. Summed up: as §1
Series [4] is described as follows: Drug uptake in tumor of ovariectomized nu/nu mouse implanted with human MCF7 cells assessed as (E)-4-((3-(3-(N-phenylsulfamoyl)phenyl)acrylamidooxy)methyl)phenylboronic acid level at 10 mg/kg, sc administered once daily for 22 days measured post last dose by HPLC-MS/MS analysis. The class given is ADME, organism-based, Neoplasm. Particulars: in vivo, 528 h. Summed up: (§2)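 After 22 days of 10 mg/kg/day subcutaneous dosing in MCF-7 xenograft mice, animals were sacrificed. Tumours were excised, homogenized and extracted, then analysed by HPLC–MS/MS for belinostat and the free boronic acid. Results are expressed as ng/g tissue.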

The test system of series [5] is HeLa. The series is described as follows: Prodrug conversion in human HeLa cells assessed as (E)-4-((3-(3-(N-phenylsulfamoyl)phenyl)acrylamidooxy)methyl)phenylboronic acid level after 3 days by UHPLC-MS/MS analysis. In kind it is ADME, cell-based. As to conditions: 72 h. Summed up:
as §1

The test system of series [6] is HeLa. In words: Prodrug conversion in human HeLa cells assessed as belinostat level after 5 days by UHPLC-MS/MS analysis. In kind it is ADME, cell-based. As to conditions: 120 h. Summed up:
as §1

The subject of series [7] is MDA-MB-231. In words: Prodrug conversion in human MDA-MB-231 cells assessed as (E)-4-((3-(3-(N-phenylsulfamoyl)phenyl)acrylamidooxy)methyl)phenylboronic acid level after 5 days by UHPLC-MS/MS analysis. The class given is ADME, cell-based. Particulars: mda-mb-231, 120 h. Summed up: as §1
Series [8] deals with MDA-MB-231. In words: Prodrug conversion in human MDA-MB-231 cells assessed as (E)-4-((3-(3-(N-phenylsulfamoyl)phenyl)acrylamidooxy)methyl)phenylboronic acid level after 3 days by UHPLC-MS/MS analysis. In kind it is ADME, cell-based. As to conditions: mda-mb-231, 72 h. In outline:
as §1

In series [9] the test system is MDA-MB-231. In words: Prodrug conversion in human MDA-MB-231 cells assessed as belinostat level after 2 days by UHPLC-MS/MS analysis. As to conditions: mda-mb-231, 48 h. The class given is ADME, cell-based. In outline: as §1
Another series concerns MCF-10A. The series is described as follows: Cytotoxicity against human MCF10A cells assessed as reduction in cell proliferation at 10 uM after 72 hrs by resazurin dye based fluorescence assay. (In general: Alamar Blue is a resazurin reagent that responds to reducing activity.)
The test system of series [10] is MDA-MB-231. The series is described as follows: Prodrug conversion in human MDA-MB-231 cells assessed as belinostat level after 3 days by UHPLC-MS/MS analysis. The class given is ADME, cell-based. Particulars: mda-mb-231, 72 h. In outline: as §1
Series [11] concerns MDA-MB-231. The series is described as follows: Prodrug conversion in human MDA-MB-231 cells assessed as belinostat level after 6 days by UHPLC-MS/MS analysis. The class given is ADME, cell-based. As to conditions: mda-mb-231, 144 h. Summed up:
as §1

The test system of series [12] is MCF7. The series is described as follows: Antitumor activity against human MCF7 cells implanted in ovariectomized nu/nu mouse assessed as tumor volume at 10 mg/kg, sc administered once daily for 22 days measured post last dose relative to control. The class given is functional.
The test system of series [13] is HeLa. In words: Prodrug conversion in human HeLa cells assessed as belinostat level after 6 days by UHPLC-MS/MS analysis. The class given is ADME, cell-based. As to conditions: 144 h. Summed up:
as §1

The test system of series [14] is HeLa. In words: Prodrug conversion in human HeLa cells assessed as (E)-4-((3-(3-(N-phenylsulfamoyl)phenyl)acrylamidooxy)methyl)phenylboronic acid level after 2 days by UHPLC-MS/MS analysis. Particulars: 48 h. In kind it is ADME, cell-based. In outline:
as §1

Series [15] relates to MDA-MB-231. The series is described as follows: Prodrug conversion in human MDA-MB-231 cells assessed as (E)-4-((3-(3-(N-phenylsulfamoyl)phenyl)acrylamidooxy)methyl)phenylboronic acid level after 4 days by UHPLC-MS/MS analysis. The class given is ADME, cell-based. Particulars: mda-mb-231, 96 h. Summed up:
as §1

Series [16] in a line: Drug uptake in tumor of ovariectomized nu/nu mouse implanted with human MCF7 cells assessed as belinostat level at 10 mg/kg, sc administered once daily for 22 days measured post last dose by HPLC-MS/MS analysis. The class given is ADME, organism-based, Neoplasm. Particulars: in vivo, 528 h. Summed up:
as §2

The next series deals with T1, Histone deacetylase 8 (Homo sapiens, UniProt Q9BY41).
T1 sequence (Q9BY41 whole entry): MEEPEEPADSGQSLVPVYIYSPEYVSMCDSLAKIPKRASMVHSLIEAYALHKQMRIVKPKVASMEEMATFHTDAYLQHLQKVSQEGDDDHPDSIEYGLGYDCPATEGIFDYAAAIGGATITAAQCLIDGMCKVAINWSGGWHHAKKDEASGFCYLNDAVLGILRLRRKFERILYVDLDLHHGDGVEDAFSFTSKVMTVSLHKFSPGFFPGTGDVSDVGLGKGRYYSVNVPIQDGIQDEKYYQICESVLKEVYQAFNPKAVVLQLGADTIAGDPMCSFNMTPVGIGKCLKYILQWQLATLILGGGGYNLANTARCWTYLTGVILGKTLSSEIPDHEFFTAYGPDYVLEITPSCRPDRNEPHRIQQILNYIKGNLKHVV
The series is described as follows: Inhibition of human HDAC8 using RHK(Ac)K(Ac)AMC as substrate.

Series [17] relates to HeLa. The series is described as follows: Prodrug conversion in human HeLa cells assessed as (E)-4-((3-(3-(N-phenylsulfamoyl)phenyl)acrylamidooxy)methyl)phenylboronic acid level after 6 days by UHPLC-MS/MS analysis. The class given is ADME, cell-based. Particulars: 144 h. Summed up:
as §1

The subject of series [18] is HeLa. The series is described as follows: Prodrug conversion in human HeLa cells assessed as belinostat level after 2 days by UHPLC-MS/MS analysis. In kind it is ADME, cell-based. Particulars: 48 h. In outline: as §1
The test system of series [19] is HeLa. The series is described as follows: Prodrug conversion in human HeLa cells assessed as (E)-4-((3-(3-(N-phenylsulfamoyl)phenyl)acrylamidooxy)methyl)phenylboronic acid level after 1 day by UHPLC-MS/MS analysis. In kind it is ADME, cell-based. As to conditions: 24 h. In outline: as §1
Series [20] has as its system MCF7. The series is described as follows: Antitumor activity against human MCF7 cells implanted in ovariectomized nu/nu mouse assessed as tumor remission at 10 mg/kg, sc administered once daily for 22 days measured at 1 day interval for 3 weeks during compound dosing. In kind it is functional, organism-based.

As for `CC1(C)OB(c2ccc(CONC(=O)/C=C/c3cccc(S(=O)(=O)Nc4ccccc4)c3)cc2)OC1(C)C`, the Drug metabolism in the series on HeLa [1] worked out at 7.8 ng/mL; in the series with MDA-MB-231 [2], 19.8 ng/mL; in the series on MDA-MB-231 [3] it was 28.5 ng/mL; in the series with HeLa [5], 144.9 ng/mL; in the series with HeLa [6], 3.7 ng/mL; in the series on MDA-MB-231 [7] it was 145.8 ng/mL. Also, the Drug metabolism was found to be 246.9 ng/mL in the series with MDA-MB-231 [8]; 27.7 ng/mL in the series on MDA-MB-231 [9]; 20.3 ng/mL in the series with MDA-MB-231 [10]; 27.8 ng/mL in the series with MDA-MB-231 [11]; 3.8 ng/mL in the series on HeLa [13]; 147.4 ng/mL with HeLa [14]. The Drug metabolism stood at 171.8 ng/mL in the series on MDA-MB-231 [15], 49.6 ng/mL in the series on HeLa [17], 6.6 ng/mL in the series with HeLa [18] and 282.7 ng/mL in the series on HeLa [19]. The Drug uptake was determined as 51 ng/g in [4] and 57 ng/g in [16]. Also, the Activity entry with MCF-10A is given as “Non-Toxic”. Besides, the T/C with MCF7 [12] is given as 14.6%. At Histone deacetylase 8, this molecule had an EC50 of 341 µM. For the same molecule, the result with MCF7 [20] was Active.
